Experimental data taken from ChEMBL document CHEMBL1128394, “Hydroxamic acids as potent inhibitors of endothelin-converting enzyme from human bronchiolar smooth muscle” (J Med Chem, 1995).
Values joined by “and” are separate entries in the source; they are usually repeats but may differ in a detail not shown here. Identical values can stand only once. Residues, ends and D or L forms follow the SMILES beside them. *: point of attachment. Cbz = O=C(OCc1ccccc1)*; NHOH = ON*

Assays:
Neprilysin [1] = target: T1, Neprilysin (Oryctolagus cuniculus, UniProt P08049); experiment: Inhibitory activity against big ET-1 of Neutral endopeptidase
T1 sequence (P08049 whole entry): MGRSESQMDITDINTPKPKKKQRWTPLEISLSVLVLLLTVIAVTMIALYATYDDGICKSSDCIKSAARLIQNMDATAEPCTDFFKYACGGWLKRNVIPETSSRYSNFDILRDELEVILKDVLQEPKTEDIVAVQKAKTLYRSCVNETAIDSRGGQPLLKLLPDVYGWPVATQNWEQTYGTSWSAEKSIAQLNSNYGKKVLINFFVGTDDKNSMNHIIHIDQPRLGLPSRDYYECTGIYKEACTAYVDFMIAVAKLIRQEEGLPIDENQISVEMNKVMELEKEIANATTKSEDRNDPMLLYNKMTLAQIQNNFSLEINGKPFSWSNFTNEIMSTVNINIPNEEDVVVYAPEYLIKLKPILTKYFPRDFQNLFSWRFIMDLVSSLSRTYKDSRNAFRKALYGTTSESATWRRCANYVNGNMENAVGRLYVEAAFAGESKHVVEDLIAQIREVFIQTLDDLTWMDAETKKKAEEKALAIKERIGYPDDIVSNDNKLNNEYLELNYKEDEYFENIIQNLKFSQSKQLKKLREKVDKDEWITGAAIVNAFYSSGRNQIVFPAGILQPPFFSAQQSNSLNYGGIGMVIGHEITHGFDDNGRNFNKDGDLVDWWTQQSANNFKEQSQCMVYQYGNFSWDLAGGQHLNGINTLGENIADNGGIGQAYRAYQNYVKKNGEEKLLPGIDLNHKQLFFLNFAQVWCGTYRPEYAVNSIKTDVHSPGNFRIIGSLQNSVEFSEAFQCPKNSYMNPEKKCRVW
How it was run: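 Soluble rabbit kidney neutral endopeptidase, run under the same conditions as the ECE assay: 30 min inhibitor preincubation at 37 °C, 3 μM human big ET-1, 4–5 h at 37 °C, pH 7.2 Na-MOPS buffer with NaCl and CaCl2. ET-1 formed was measured by reverse-phase HPLC with fluorescence detection. IC50 by least-squares curve fit.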

Thermolysin = target: T2, Thermolysin (Bacillus thermoproteolyticus, UniProt P00800); experiment: Inhibitory activity against thermolysin with 0.5 uM [Leu5]-enkephalin (NEN)
T2 sequence (P00800 whole entry): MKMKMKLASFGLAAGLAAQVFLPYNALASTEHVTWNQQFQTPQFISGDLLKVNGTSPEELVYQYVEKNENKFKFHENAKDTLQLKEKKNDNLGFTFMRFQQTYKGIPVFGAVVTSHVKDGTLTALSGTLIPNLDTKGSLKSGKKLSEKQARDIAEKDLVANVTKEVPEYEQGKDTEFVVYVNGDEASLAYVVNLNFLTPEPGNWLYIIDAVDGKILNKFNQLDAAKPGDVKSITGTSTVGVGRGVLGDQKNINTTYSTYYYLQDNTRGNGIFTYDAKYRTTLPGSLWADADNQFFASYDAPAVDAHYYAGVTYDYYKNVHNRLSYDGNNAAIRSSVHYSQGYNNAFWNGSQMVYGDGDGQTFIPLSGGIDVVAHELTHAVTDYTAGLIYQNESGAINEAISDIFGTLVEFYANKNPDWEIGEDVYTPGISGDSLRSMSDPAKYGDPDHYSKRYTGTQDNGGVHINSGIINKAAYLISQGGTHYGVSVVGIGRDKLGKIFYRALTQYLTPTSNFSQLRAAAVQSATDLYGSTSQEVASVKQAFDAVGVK
How it was run: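 Thermolysin preincubated 15 min with inhibitor. Substrate 0.5 μM [3,5-3H-Tyr1][Leu]enkephalin. Reaction ran 10 min at 20 °C in 50 mM Tris-Cl pH 7.5.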

[2] = target: T3, Endothelin-converting enzyme 1 (Homo sapiens, UniProt P42892); experiment: Inhibitory activity against human bronchiolar smooth muscle Endothelin-converting enzyme 1; format: tissue-based, Muscle tissue
T3 sequence (P42892 whole entry): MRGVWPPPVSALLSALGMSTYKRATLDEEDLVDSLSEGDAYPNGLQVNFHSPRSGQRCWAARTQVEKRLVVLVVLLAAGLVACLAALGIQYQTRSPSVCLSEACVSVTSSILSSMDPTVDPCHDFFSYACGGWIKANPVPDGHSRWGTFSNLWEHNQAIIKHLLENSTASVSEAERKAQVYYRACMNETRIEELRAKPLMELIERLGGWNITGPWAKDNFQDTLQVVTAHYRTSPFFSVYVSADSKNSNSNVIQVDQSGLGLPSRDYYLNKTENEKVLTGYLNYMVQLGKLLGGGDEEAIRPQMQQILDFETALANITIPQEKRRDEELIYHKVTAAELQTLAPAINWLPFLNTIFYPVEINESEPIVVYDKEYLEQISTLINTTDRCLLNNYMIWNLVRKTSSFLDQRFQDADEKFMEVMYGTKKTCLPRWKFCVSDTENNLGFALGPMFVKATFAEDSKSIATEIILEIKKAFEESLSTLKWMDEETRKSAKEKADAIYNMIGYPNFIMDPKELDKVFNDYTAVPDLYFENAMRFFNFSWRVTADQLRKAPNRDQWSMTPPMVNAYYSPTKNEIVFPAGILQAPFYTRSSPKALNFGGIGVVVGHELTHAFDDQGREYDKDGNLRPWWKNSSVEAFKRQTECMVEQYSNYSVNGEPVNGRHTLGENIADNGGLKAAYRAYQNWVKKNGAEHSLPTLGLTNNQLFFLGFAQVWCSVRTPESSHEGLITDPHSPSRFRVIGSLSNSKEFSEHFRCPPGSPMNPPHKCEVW
How it was run: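 Enzyme purified from cultured human bronchiolar smooth muscle cell membranes (octyl glucoside solubilization, ion exchange, gel filtration). Preincubated 30 min at 37 °C with inhibitor (in DMSO), then 3 μM human big ET-1 (final) added. Run 4–5 h at 37 °C in 50 mM Na-MOPS pH 7.2, 150 mM NaCl, 30 μM CaCl2, amastatin, PMSF. Stopped with EDTA. ET-1 quantified by reverse-phase HPLC with fluorescence.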

Neprilysin [3] = target: T1, Neprilysin; experiment: Inhibitory activity against Leu-enkeph of Neutral endopeptidase
How it was run: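 Soluble rabbit kidney neutral endopeptidase preincubated 15 min with inhibitor. Tritiated [Leu]enkephalin as substrate. Reaction ran 10 min at 20 °C in 50 mM Tris-Cl pH 7.5.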

Row | Compound | IC50 (Neprilysin [1]) | IC50 (Thermolysin) [nM] | IC50 [2] | IC50 (Neprilysin [3])
1 | CC(C)CC(C(=O)NO)C(=O)NC(Cc1c[nH]c2ccccc12)C(=O)O (stereo not given) | 0.07 nM | 5 | 0.25 nM | 0.03 nM
2 | CC(C)C(CC(=O)NO)C(=O)NC(CC(N)=O)C(=O)O (stereo not given) | 750 nM | – | 150 nM | 170 nM
3 | CC(C)C(CNO)C(=O)NC(Cc1c[nH]c2ccccc12)C(=O)O (stereo not given) | 1000 nM | – | 500 nM | 950 nM
4 | CC(C)CC(C(=O)NOCc1ccccc1)C(=O)NC(Cc1c[nH]c2ccccc12)C(N)=O (stereo not given) | – | – | 10000 nM | –
5 | CC(C)C(CC(=O)NOCc1ccccc1)C(=O)NC(CC(N)=O)C(N)=O (stereo not given) | – | – | > 10000 nM | –
6 | O=C(O)CCNC(=O)CC(=O)NO | – | – | 3000 nM | –
7 | CC(C)C(CC(=O)NO)C(=O)NC(Cc1c[nH]c2ccccc12)C(=O)O (stereo not given) | 30 nM and 40 nM | 2000 | 17 nM and 40 nM | 5 nM and 18 nM
8 | CC(C)C[C@H](NP(=O)(O)O[C@@H]1O[C@@H](C)[C@H](O)[C@@H](O)[C@H]1O)C(=O)N[C@@H](Cc1c[nH]c2ccccc12)C(=O)O [PHOSPHORAMIDON] | 2 nM | 33 | – | 6 nM
9 | CC(C)CC(C(=O)NO)C(=O)NC(Cc1c[nH]c2ccccc12)C(N)=O (stereo not given) | 7 nM | 2 | 4.8 nM | 2 nM
10 | CC(C)C(CC(=O)NO)C(=O)NCCC(=O)O (stereo not given) | 270 nM | – | 190 nM | 30 nM
11 | CC(C)C(CC(=O)NO)C(=O)NC(CC(N)=O)C(N)=O (stereo not given) | – | – | 3000 nM | –
12 | CCCCC[C@H](CC(=O)NO)C(=O)N[C@H](C(=O)N1CCC[C@H]1CO)C(C)C [ACTINONIN] | 8200 nM | – | 4000 nM | –
13 | CC(C)C(CC(N)=O)C(=O)NCCC(=O)O (stereo not given) | – | – | 6500 nM | –
14 | CC(C)C(C(=O)NO)C(=O)NCCC(=O)O (stereo not given) | 1 nM | 1900 | 0.01 nM | 2 nM
15 | C[C@H](NC(=O)[C@@H](CC(=O)NO)Cc1ccccc1)C(=O)O [KELATORPHAN] | 8 nM | 3 | 8 nM | 1 nM
16 | CC(C)C(C(=O)NO)C(=O)NC(Cc1c[nH]c2ccccc12)C(=O)O (stereo not given) | 0.03 nM | 5 | 0.2 nM | 0.4 nM
17 | CC(C)C(C(=O)NO)C(=O)NC(CC(N)=O)C(=O)O (stereo not given) | 20 nM | – | 3 nM | 1 nM
18 | CC(C)C(C(=O)NO)C(=O)NC(Cc1c[nH]c2ccccc12)C(N)=O (stereo not given) | 3 nM | 9 | 1.2 nM | 2 nM
19 | CC(C)C[C@H](NC(=O)[C@@H]1CCCN1C(=O)OCc1ccccc1)C(=O)NCC(=O)NO (Cbz-Pro-Leu-Gly-{NHOH}) | 2300 nM | – | 33000 nM | –
20 | O=C(O)CNC(=O)C(CS)Cc1ccccc1 (stereo not given) [THIORPHAN] | – | – | 8 nM | –
21 | CC(C)C(C(=O)NO)C(=O)NCC(=O)O (stereo not given) | 8 nM | – | 6.8 nM | 3 nM
22 | CC(C)C[C@H](C(=O)NO)C(=O)N[C@@H](C)C(=O)NCC(N)=O | 40 nM | 175 | 11 nM | 2 nM
